# Compounds with a hit are over-represented: about 3% of the library has one in this group of screens.
# HTR1E antagonist: 5-HT1E (human) receptor antagonism | P28566 | CHO 5-HT1E Ga15 NFAT-bla reporter, FRET, antagonist | inhibition, % at 6 µM | 0.99% of 65,000 active;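 active means inhibition above a set limit, the mean inhibition across every tested compound plus 3 SD, cut at about 29% in these data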;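 further: signal is the 460 over 535 nm emission ratio of beta-lactamase substrate; 0% = agonist plus DMSO wells and 100% = wells without agonist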
# HTR1A agonist: agonists of human 5-HT1a serotonin receptor; activation, % at 10 µM; P08908; 0.56% of 65,000 active; CHO 5-HT1a Ga15 NFAT-bla reporter, FRET ratio; 0% basal, 100% maximal reference agonist;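 active means activation above the screen-wide mean activation plus 3 SD, cut at about 19% in these data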;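 further: 0% = DMSO wells and 100% = 5-CT at EC100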
# 5-HT1A blocker: blocks the human serotonin 5-HT1a receptor. P08908. CHO 5-HT1a Ga15 NFAT-bla reporter, antagonist mode. inhibition, % at 10 µM. 0.68% of 62,000 active. AID 612;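 active means inhibition above the mean of all tested compounds plus 3 SD, cut at about 43% in these data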;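 further: receptor stimulated by 5-CT agonist at 100 nM near EC80; beta-lactamase reporter measured by ratiometric fluorescence of a cleavable substrate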
# S1P1 ag pot: S1P1 (human) agonism or agonism potentiation. P21453. S1P1 CRE-bla cells, forskolin, beta-lactamase FRET, potentiator mode; S1P1 agonist co-added at EC20, 2 nM; 100% = saturating reference agonist, 0% = basal. activation, % at 9.5 µM. 0.57% of 56,000 active. AID 449;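 active means activation above a cutoff set at the mean activation of all tested compounds plus 3 SD, cut at about 54% in these data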;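 further: forskolin at 4 µM as EC80 and the EC20 agonist is SEW2871; 100% = SEW2871 at its EC100 plus forskolin at EC80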
# Target sequence (P21453 whole entry, looked up): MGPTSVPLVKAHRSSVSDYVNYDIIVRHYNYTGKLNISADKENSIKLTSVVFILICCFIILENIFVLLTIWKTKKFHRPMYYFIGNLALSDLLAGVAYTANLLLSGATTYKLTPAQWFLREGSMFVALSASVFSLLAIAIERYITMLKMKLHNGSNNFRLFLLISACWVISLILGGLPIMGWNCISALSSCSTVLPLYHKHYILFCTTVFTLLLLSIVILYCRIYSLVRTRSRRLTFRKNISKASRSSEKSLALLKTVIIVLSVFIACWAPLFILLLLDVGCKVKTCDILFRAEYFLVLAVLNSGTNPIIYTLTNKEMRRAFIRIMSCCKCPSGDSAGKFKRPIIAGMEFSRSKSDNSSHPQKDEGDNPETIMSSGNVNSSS
# S1P3 agonist: S1P3 (human) receptor agonism; Q99500; S1P3 NFAT-BLA reporter cells, FRET ratio; relative to 1 µM S1P, basal subtracted; activation, % at 4.5 µM; 0.1% of 60,000 active; AID 373;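 active means activation above the screen-wide mean plus 3 SD, cut at about 4.5% in these data, passing the limit was not always enough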
#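 Benchmarks: high control 1 µM S1P / System: stable CHO line with human S1P3, Gα16, NFAT-BLA reporter / Dosing: single compound concentration, 4.5 µM final / Timing: 4 h compound at 37 °C, 2 h substrate at RT / Measured by: FRET β-lactamase substrate fluorescence, excitation 405 nm, 460/535 nm emission ratio, background-subtracted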
# 5HT1E ag: activates the human 5-HT1E serotonin receptor. CHO 5-HT1E Ga15 NFAT-bla reporter, FRET; 0% DMSO wells, 100% control agonist wells. activation, % at 6 µM. 0.69% of 65,000 active;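 active means activation above a set limit, the screen-wide mean activation plus 3 SD, cut at about 8.5% in these data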;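 further: 100% = positive control agonist at 1 µM giving full maximal response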
# * = called active by the depositor; / = no result given.
SMILES,HTR1E antagonist,HTR1A agonist,5-HT1A blocker,S1P1 ag pot,S1P3 agonist,5HT1E ag
O=C(NCc1ccco1)c1ccc2c(=O)n(CCC3=CCCCC3)c(=O)[nH]c2c1,-1.5,-1.2,-0.8,6.9,-0.7,-0.1
Cc1cc(C)n(-c2ccc(C(=O)NC3=NCCS3)cc2)n1,0.5,1.9,12.4,9.6,-1.0,1.7
COCCn1c(CCC(=O)O)nc2c1c(=O)[nH]c(=O)n2CC(C)C,4.6,-2.6,-3.2,-15.9,-0.3,-1.0
CC1=C(C(=O)OCc2ccc3c(c2)OCO3)C(c2ccccc2)NC(=O)N1 (centres undefined),15.9,2.5,18.3,88.1*,-0.8,0.3
COc1ccccc1CNc1nc2nc(C)cc(=O)n2[nH]1,6.0,0.0,2.5,2.3,-0.6,1.2
CCOc1ccc(C2=Nn3c(nnc3-c3ccccc3OC)SC2)cc1,75.4*,0.6,/,-25.0,-6.5,-0.6
CC(=O)c1cccc(NC(=O)C2CCN(S(=O)(=O)c3c(C)n[nH]c3C)CC2)c1,-8.0,-1.4,-3.9,-1.0,1.5,0.8
O=S(=O)(Nc1ccc2c(c1)nc1n2CCOC1)c1ccc(Cl)cc1,-7.2,-3.2,-9.8,12.1,-0.7,-0.3
CC(Oc1ccccc1Br)C(=O)N1CCc2ccccc21 (centres undefined),4.4,-2.6,18.7,87.3*,9.9*,-1.2
COCCOC(=O)c1[nH]c2c(c1C)C(=O)CC(c1ccco1)C2 (centres undefined),34.7*,-1.4,16.1,-4.5,-0.7,-0.6
CC(=O)Nc1ccc(S(=O)(=O)N(C)c2ccc(O)cc2)cc1,3.7,-2.4,1.4,5.6,-0.8,52.2*
Cc1c(C(=O)OCC(C)C)[nH]c2c1C(=O)CC(c1ccco1)C2 (centres undefined),68.6*,-3.2,53.0*,13.3,-1.6,0.3
CC1=CCC2C(=O)N(c3ccc(C)c(Br)c3)C(=O)C2C1 (centres undefined),-3.5,13.3,-1.7,-2.3,-1.3,13.1*
COc1cccc2sc(Nc3nnc(-c4ccccc4Cl)o3)nc12,25.1,-4.1,64.0*,-184.9,-0.5,1.6
CCOC(=O)c1c(C)[nH]c(C(=O)COC(=O)c2cnc(C)cn2)c1C,-0.3,-0.7,15.8,15.2,-0.1,0.1
COc1ccc(C(=O)N2CCCC(c3nc(-c4ccc(OC)c(OC)c4)no3)C2)c(OC)c1 (centres undefined),-3.8,20.4*,-10.9,54.7,-1.2,0.5
O=C(Cn1c(C(=O)N2CCc3ccccc3C2)cc2sccc21)c1ccccc1,2.1,-3.2,43.5*,3.0,-1.5,-0.1
CCc1nn(C(C)C(=O)NCCN2CCN(c3cccc(C)c3C)CC2)c(=O)c2cc3occc3n12 (centres undefined),-5.7,10.6,40.5,19.0,-0.5,62.1*
CN1/C(=C/C(=O)c2nc(S(C)(=O)=O)ncc2Cl)C(C)(C)c2ccccc21,51.4*,-2.6,62.3*,110.1*,-2.0,0.9
CCOC(=O)C(C(C)=O)c1c(Br)c(O)c(O)c2c(C(=O)c3ccc(C)cc3)coc12 (centres undefined),16.8,-2.0,44.9*,47.9,-1.4,0.0
OC1CCN(c2c3c(nc4cc(-c5cccc(F)c5)nn24)CCCC3)CC1,31.3*,0.7,1.8,/,/,0.5
N#CC1=C2SCC(O)(c3ccccc3)N2C(=O)CC1c1cccs1 (centres undefined),34.1*,-2.5,29.1,13.5,-0.6,-1.0
O=c1[nH]n(CC2COC3(CCCCC3)O2)c(=O)c2ccccc12 (centres undefined),-4.6,2.6,-5.8,-17.3,-0.6,0.2
CCn1cc(C(=O)NCCC2=CCCCC2)c(=O)c2cc(S(=O)(=O)N(C)C)ccc21,5.5,2.3,-10.7,-9.7,-1.0,0.5
O=C(c1cnc2sccn2c1=O)N(Cc1ccccc1)c1ccccn1,-6.1,26.6*,-6.4,7.0,-0.4,0.5
SMILES,HTR1E antagonist,HTR1A agonist,5-HT1A blocker,S1P1 ag pot,S1P3 agonist,5HT1E ag
CC1CCCCC1n1c(=S)[nH]c2ccccc2c1=O (centres undefined),4.7,1.8,-7.7,/,/,10.7*
O=C(NCc1cccnc1)c1ccc2c(c1)OCO2,16.9,-2.9,4.8,/,/,-0.7
Cc1cc(=O)oc2cc(OCC(O)CN3CCN(c4ccccc4)CC3)ccc12 (centres undefined),1.6,10.0,45.9*,10.6,-1.1,1.0
Brc1ccccc1C1=Nn2c(nnc2-c2ccccc2)SC1,32.8*,-1.9,32.7,6.1,-0.2,-0.9
CC(C)C(=O)Nc1cccc(NC(=O)CCN2C(=O)c3ccccc3S2(=O)=O)c1,2.4,-1.4,11.5,12.6,-0.7,-1.2
COc1ccccc1N1CCN(CC(O)COc2ccc3c(C)cc(=O)oc3c2)CC1 (centres undefined),-1.6,4.2,88.1*,/,/,-0.3
C=CCn1c(SCC(=O)Nc2sccc2C(N)=O)nc2sc(C)c(C)c2c1=O,33.2*,6.1,-0.8,-35.4,1.7,0.7
O=C(CCN1C(=O)c2ccccc2C1=O)N1CCCCCC1,-3.0,-1.3,-12.0,0.1,-0.9,0.4
COC(=O)c1[nH]c2c(c1C)C(=O)CC(c1cccs1)C2 (centres undefined),57.5*,-4.0,39.2,-2.4,-0.6,-0.4
Cc1cccc(NC(=O)C2CCN(c3nccc(C)n3)CC2)c1,-2.5,-0.3,-1.8,8.9,-0.6,-0.2
O=C(Oc1c(CN2CCOCC2)cc(Cl)c2cccnc12)c1ccc(F)cc1,36.7*,-1.0,17.4,-8.1,-0.6,2.1
CCCC(O)(CCN(C)C)c1ccc(OC)cc1 (centres undefined),16.4,-0.4,-13.2,/,/,-0.9
OC(CNCC(c1ccco1)N1CCCCC1)c1ccccc1 (centres undefined),-14.3,-2.5,7.8,-14.6,-0.5,-0.2
CCN(CC)CCCN1C(=O)C(O)=C(C(=O)c2ccco2)C1c1ccc(C)o1 (centres undefined),3.6,0.2,1.6,/,/,0.6
CCC(CC)C(=O)Nc1cc(=O)n(C)c(=O)n1C,8.5,36.5*,11.8,-23.9,1.1,-0.3
N#Cc1c(N)nc(SCc2ccncc2)c(C#N)c1-c1cccs1,42.6*,0.7,4.9,17.6,-1.4,0.0
CC1(C)CN=C(N2CCN(C3=NCC(C)(C)S3)CC2)S1,18.1,-1.7,5.5,4.0,-1.0,-1.2
COc1ccc2[nH]cc(C(O)CN3CCN(c4ccccc4)CC3)c2c1 (centres undefined),-4.1,1.0,13.1,-16.0,-0.9,0.2
CC(C)NC(=O)C1(O)c2ccccc2NC(=O)N1c1ccc(Cl)c(Cl)c1 (centres undefined),8.4,-0.7,6.9,/,/,0.5
CCOC(=O)c1oc2ccccc2c1NC(=O)c1cc(OC)cc(OC)c1,15.1,-3.6,19.6,-83.0,1.2,111.9*

# High-throughput results from PubChem BioAssay.
